Counter-ions that a name gives are not always drawn. Like-named read-outs stand apart in the source and are kept apart here. One block for each compound: values may come before it.
Columns and labels:
[1] = assay type: in vivo, human
[2] = parameters: species or system rhesus macaques; conditions: rhesus monkey, in vivo, sc
[3] = system: R5X4 dual-tropic HIV-1 (strain 89.6); assay type: cell-based; conditions: seven days, n=4
HIV-infected CD4 T cells = assay type: cell-based, human; conditions: 1μg/ml drug, seven days, n=4
[4] = system: R5X4 dual-tropic HIV-1 (strain 89.6); assay type: cell-based; conditions: 0.1-1μg/ml TDF, n=5
Procedure, shortened: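 Infected CD4 T cells (5×10^5; anti-CD3/IL2-activated, MOI 0.1) were placed in 0.4μm-pore transwells above mature adipocytes in adipocyte maintenance medium. Drug was added to the lower wells just before, with 100ng/ml IL-2, for 6-7 days. Read-out was supernatant p24 by ELISA, reported as percent change relative to untreated. Singlet wells; experiments repeated with different donor cells; mean±sem.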

[5] = system: R5X4 dual-tropic HIV-1 (strain 89.6); assay type: cell-based; conditions: 1μg/ml drug, seven days, n=3
Procedure, shortened: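 Anti-CD3 (1μg/ml plate-bound) plus IL2 (100ng/ml) stimulated CD4 T cells for 48 hrs at 37°C/5%CO2. Cells were infected at MOI 0.1 for 48 hrs with IL2, then 5×10^5 were seeded directly onto mature adipocytes differentiated from 5×10^4 preadipocytes/well. Co-culture ran seven days with IL-2 and drug. Read-out was intracellular p24 by flow cytometry (clone KC57) after viability dye; singlet wells per condition.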

[6] = system: R5X4 dual-tropic HIV-1 (strain 89.6); assay type: cell-based; conditions: 0.1-1μg/ml TDF, seven days, n=6
[7] = system: R5X4 dual-tropic HIV-1 (strain 89.6); assay type: cell-based; conditions: 0.1-1μg/ml TDF, seven days, n=6; remark: listed apart in the source
[8] = direct contact co-culture with adipocytes

SMILES: CC(C)OC(=O)[C@H](C)N[P@](=O)(CO[C@H](C)Cn1cnc2c(N)ncnc21)Oc1ccccc1 [TAF, tenofovir alafenamide]
reduced HIV replication (intracellular p24) ([3]; 0.1-1μg/ml TAF, in the presence of adipocytes): 1-64%
reduced HIV replication (intracellular p24) ([3]; 0.1-1μg/ml TAF, medium alone): 40-98%
CD69+p24+ expression (HIV-infected CD4 T cells; co-culture with adipocytes): 8-12%
CD69+p24+ expression (HIV-infected CD4 T cells; medium alone): < 2%

SMILES: CC(C)OC(=O)OCOP(=O)(CO[C@H](C)Cn1cnc2c(N)ncnc21)OCOC(=O)OC(C)C [TDF, tenofovir disoproxil fumarate]
reduced HIV replication (intracellular p24) ([3]; 0.5-2μg/ml TDF, in the presence of adipocytes): 15-38%
reduced HIV replication (intracellular p24) ([3]; 0.5-2μg/ml TDF, medium alone): 60-95%
reduced HIV replication (extracellular p24 by ELISA) ([4]; in the presence of adipocytes): 4-41%
reduced HIV replication (extracellular p24 by ELISA) ([4]; medium alone): 57-85%
HIV production (p24+) [5, 8]: 55-60%
HIV production (p24+) ([5]; medium alone): 15-16 % p24+
effect of preadipocytes on antiviral activity [6]: neither preadipocytes or Caco-2 cells significantly affected
effect of Caco-2 cells on antiviral activity [7]: neither preadipocytes or Caco-2 cells significantly affected
CD69+p24+ expression (HIV-infected CD4 T cells; co-culture with adipocytes): 8-12%
CD69+p24+ expression (HIV-infected CD4 T cells; medium alone): < 2%

SMILES: COC(=O)N[C@H](C(=O)N[C@@H](Cc1ccccc1)[C@@H](O)CN(Cc1ccc(-c2ccccn2)cc1)NC(=O)[C@@H](NC(=O)OC)C(C)(C)C)C(C)(C)C [atazanavir]
intracellular concentration in tissues examined (tissue not specified) ([1]; Pt.07): undetectable

SMILES: COc1cc2c(cc1Cc1cccc(Cl)c1F)c(=O)c(C(=O)O)cn2[C@H](CO)C(C)C [elvitegravir]
intracellular concentration in PBMC ([1]; Pt.05): undetectable
intracellular concentration in subcutaneous AT-SVF cells ([1]; Pt.05): 339 fmol/million cells

SMILES: CC(C)c1nc(CN(C)C(=O)N[C@H](C(=O)N[C@@H](Cc2ccccc2)C[C@H](O)[C@H](Cc2ccccc2)NC(=O)OCc2cncs2)C(C)C)cs1 [ritonavir]
intracellular concentration in tissues examined (tissue not specified) ([1]; Pt.07): undetectable

SMILES: C[C@H](Cn1cnc2c(N)ncnc21)OCP(=O)(O)O [tenofovir]
reduced HIV replication (intracellular p24) ([3]; 1-5μg/ml tenofovir, in the presence of adipocytes): 5-43%
reduced HIV replication (intracellular p24) ([3]; 1-5μg/ml tenofovir, medium alone): 65-91%
HIV production (p24+) [5, 8]: 55-60%
HIV production (p24+) ([5]; medium alone): 15-16 % p24+
CD69+p24+ expression (HIV-infected CD4 T cells; co-culture with adipocytes): 8-12%
CD69+p24+ expression (HIV-infected CD4 T cells; medium alone): < 2%

The remaining lines, values ahead:

concentration in serum ([1]; human, in vivo): 37 ng/mL
intracellular concentration in tissues examined (tissue not specified) ([1]; human, in vivo): undetectable
intracellular concentration in visceral AT-SVF cells ([1]; human, in vivo): undetectable
SMILES: Nc1ccn([C@@H]2CS[C@H](COP(=O)(O)OP(=O)(O)OP(=O)(O)O)O2)c(=O)n1 [3TC-TP]

intracellular concentration in tissues examined (tissue not specified) ([1]; human, in vivo): undetectable
intracellular concentration in visceral AT-SVF cells ([1]; human, in vivo): undetectable
SMILES: Nc1nc(=O)c2ncn([C@H]3C=C[C@@H](COP(=O)(O)OP(=O)(O)OP(=O)(O)O)C3)c2[nH]1 [CBV-TP]

concentration in serum ([1]; human, in vivo): 2,687 ng/ml
intracellular concentration in PBMC ([1]; human, in vivo): 14,682 fmol/million cells
intracellular concentration in lymph node cells ([1]; human, in vivo): 1,053 fmol/million cells
intracellular concentration in tissues examined (tissue not specified) ([1]; human, in vivo): undetectable
intracellular concentration in subcutaneous AT-SVF cells ([1]; human, in vivo, sc): 4,459 fmol/million cells
intracellular concentration in subcutaneous adipocytes ([1]; human, in vivo, sc): 11 fmol/million cells
intracellular concentration in PBMC [2]: 700-1,400 fmol/million cells
intracellular concentration in lysates of AT-SVF fractions [2]: undetectable
intracellular concentration in lysates of adipocyte fractions [2]: undetectable
SMILES: Nc1nc(=O)n([C@@H]2CS[C@H](COP(=O)(O)OP(=O)(O)OP(=O)(O)O)O2)cc1F [FTC-TP]

concentration in serum ([1]; human, in vivo): 246 ng/mL
intracellular concentration in PBMC ([1]; human, in vivo): 633 fmol/million cells
intracellular concentration in tissues examined (tissue not specified) ([1]; human, in vivo): undetectable
intracellular concentration in subcutaneous AT-SVF cells ([1]; human, in vivo, sc): 724 fmol/million cells
intracellular concentration in subcutaneous adipocytes ([1]; human, in vivo, sc): 7 fmol/million cells
intracellular concentration in PBMC [2]: 80-770 fmol/million cells
intracellular concentration in lysates of AT-SVF fractions [2]: undetectable
intracellular concentration in lysates of adipocyte fractions [2]: undetectable
SMILES: C[C@@H](Cn1cnc2c(N)ncnc21)OCP(=O)(O)OP(=O)(O)OP(=O)(O)O [TFV-DP]

intracellular concentration in lymph node cells ([1]; Pt.06): undetectable
intracellular concentration in visceral adipocytes ([1]; Pt.06): undetectable
SMILES: Nc1nc(NC2CC2)c2ncn([C@H]3C=C[C@@H](CO)C3)c2n1 [abacavir]

intracellular concentration in visceral AT-SVF cells ([1]; Pt.01): undetectable
intracellular concentration in lymph node cells ([1]; Pt.03): 793 fmol/million cells
intracellular concentration in subcutaneous AT-SVF cells ([1]; Pt.03): 129 fmol/million cells
intracellular concentration in subcutaneous adipocytes ([1]; Pt.03): 151 fmol/million cells
intracellular concentration in lymph node cells ([1]; Pt.04): 749 fmol/million cells
intracellular concentration in subcutaneous AT-SVF cells ([1]; Pt.04): 1,439 fmol/million cells
intracellular concentration in subcutaneous adipocytes ([1]; Pt.04): 382 fmol/million cells
intracellular concentration in subcutaneous AT-SVF cells ([1]; Pt.07): 4 fmol/million cells
concentration in serum ([1]; Pt.08): 1,324 ng/ml
intracellular concentration in PBMC ([1]; Pt.08): 46 fmol/million cells
intracellular concentration in lymph node cells ([1]; Pt.08): 17 fmol/million cells
intracellular concentration in subcutaneous AT-SVF cells ([1]; Pt.08): 449 fmol/million cells
intracellular concentration in subcutaneous adipocytes ([1]; Pt.08): 363 fmol/million cells
SMILES: C[C@@H]1CCO[C@H]2Cn3cc(C(=O)NCc4ccc(F)cc4F)c(=O)c(O)c3C(=O)N12 [dolutegravir]

intracellular concentration in visceral adipocytes ([1]; Pt.06): 139 fmol/million cells
SMILES: Cc1ccnc2c1NC(=O)c1cccnc1N2C1CC1 [nevirapine]

From paper PMC5955795 (Antiviral research, 2018)
